The source made the active and inactive calls. The rule behind the calls is not given here.
What was measured:
Rattus norvegicus [1] = assay: Antihyperglycemic activity against sucrose challenged streptozotocin-induced diabetic Sprague-Dawley albino rat assessed as reduction in blood glucose level at 25 mg/kg, po administered 30 mins before sucrose challenge; type: functional
In short: (§1)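 Streptozotocin-diabetic Sprague Dawley rats: streptozotocin 60 mg/kg ip in citrate pH 4.5; rats at 144–270 mg/dl after 48 h used. Oral doses of 7.5–100 mg/kg in 1.0% gum acacia, then sucrose 2.5 g/kg. Glucose measured at 30, 60, 90, 120, 180, 240, 300 and 1440 min. ED50 taken from dose response. Mean ± SD, n = 5; Dunnett's test.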

[2] = target: T1, Tyrosine-protein phosphatase non-receptor type 1 (Homo sapiens) (UniProt P18031); assay: Inhibition of protein tyrosine phosphatase-1B at 10 uM incubated for 10 mins using pNPP substrate by modified Goldstein method
T1 sequence (whole entry): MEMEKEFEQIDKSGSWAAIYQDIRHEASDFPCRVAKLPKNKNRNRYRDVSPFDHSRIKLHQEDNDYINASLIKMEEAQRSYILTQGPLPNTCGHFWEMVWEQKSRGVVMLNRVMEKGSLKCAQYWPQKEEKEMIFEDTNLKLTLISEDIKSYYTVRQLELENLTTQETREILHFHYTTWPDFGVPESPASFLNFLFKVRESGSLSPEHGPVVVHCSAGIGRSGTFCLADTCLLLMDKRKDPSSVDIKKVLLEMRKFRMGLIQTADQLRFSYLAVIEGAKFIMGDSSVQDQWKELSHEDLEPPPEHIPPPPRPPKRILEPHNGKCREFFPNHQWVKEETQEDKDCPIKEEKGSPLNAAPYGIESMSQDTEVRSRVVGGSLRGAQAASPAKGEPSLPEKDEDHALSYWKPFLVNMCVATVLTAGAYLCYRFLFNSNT
In short: (§2)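 PTP-1B: compound preincubated 10 min with enzyme, with or without 0.01% Triton X-100. Then 10 mM pNPP in 50 mM HEPES pH 7.0 with 1 mM DTT and 2 mM EDTA, 30 min at 37 °C. Stopped with 0.1 N NaOH; absorbance read at 410 nm. p-Nitrophenolate calculated using ε 1.78 × 10⁴ M⁻¹cm⁻¹. Sodium orthovanadate used as reference.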

[3] = target: Dipeptidyl peptidase 4 (Homo sapiens) (UniProt P27487); assay: Inhibition of DPP4 assessed as rate of substrate cleavage using Gly-Pro-AMC substrate by spectrofluorometry
In short: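 DPP-IV activity read by fluorescence at 37 °C, excitation 355 nm and emission 460 nm. Initial rate calculated over the first 15 min as increase in fluorescence intensity.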

Rattus norvegicus [4] = assay: Antihyperglycemic activity against sucrose challenged streptozotocin-induced diabetic Sprague-Dawley albino rat assessed as reduction in blood glucose level at 7.5 mg/kg, po administered 30 mins before sucrose challenge; type: functional; in short: as §1
Rattus norvegicus [5] = assay: Antihyperglycemic activity against sucrose challenged streptozotocin-induced diabetic Sprague-Dawley albino rat assessed as reduction in blood glucose level administered orally 30 mins before sucrose challenge; type: functional; conditions: po; in short: as §1
Mus musculus [6] = assay: Antihyperglycemic activity in C57BL/Ks db/db mouse assessed as reduction in blood glucose level at 100 mg/kg, po measured 6 days post dose by postprandial glucose tolerance test; type: functional; conditions: 144 h
In short: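 C57BL/KsBom-db mice, 12–18 weeks, 40–50 g, 5 male and 5 female, at 23 °C with 12/12 h light cycle. Treated orally at 100 mg/kg, vehicle 1.0% gum acacia. Day 6 postprandial test: glucose at −0.5 h and 0 h, then at 1, 2, 3, 4 and 6 h after dosing.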

Mus musculus [7] = assay: Antihyperglycemic activity in C57BL/Ks db/db mouse assessed as reduction in blood glucose level at 100 mg/kg, po measured 10 days post dose by postprandial glucose tolerance test; type: functional; conditions: 240 h, in the assay text read “oral glucose tolerance test” for “postprandial glucose tolerance test”
In short: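 db/db mice (C57BL/KsBom, 12–18 weeks, 40–50 g) given 100 mg/kg orally, vehicle 1.0% gum acacia. Day 10 OGTT after overnight fast: glucose at −30 min and drug given, then glucose at 0 min. Glucose 3 g/kg given, with readings at 30, 60, 90 and 120 min.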

Mus musculus [8] = assay: Antidyslipidemic activity in C57BL/Ks db/db mouse assessed as plasma HDL-cholesterol level at 100 mg/kg, po; type: functional
In short: (§3)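 db/db mice (C57BL/KsBom, 12–18 weeks, 5 male and 5 female) dosed orally at 100 mg/kg in 1.0% gum acacia. Blood collected on day 8 for serum lipids. Mean ± SD, n = 5, against vehicle-treated db/db controls; Dunnett's test.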

Rattus norvegicus [9] = assay: Antihyperglycemic activity in Charles Foster/Wistar albino rat assessed as reduction in blood glucose level at 100 mg/kg, po administered 30 mins before sucrose challenge; type: functional
In short: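 Male Charles Foster/Wistar rats, 160 ± 20 g, fasted 16 h; animals with glucose 60–80 mg/dl used, 5–6 per group. Given 100 mg/kg orally as suspension in 1.0% gum acacia (controls vehicle alone). Sucrose 10.0 g/kg orally 30 min later. Glucometer readings at 30, 60, 90, 120 min. Percent activity derived from AUC of treated versus control groups.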

[10] = target: T2, Tyrosine-protein phosphatase non-receptor type 1 (Homo sapiens, UniProt P18031); assay: Inhibition of protein tyrosine phosphatase-1B at 10 uM incubated for 10 mins using pNPP substrate in absence of Triton X-100 by modified Goldstein method; in short: as §2
T2 sequence (P18031 whole entry): T1 sequence (whole entry)

Rattus norvegicus [11] = assay: Antihyperglycemic activity against sucrose challenged streptozotocin-induced diabetic Sprague-Dawley albino rat assessed as reduction in blood glucose level at 100 mg/kg, po administered 30 mins before sucrose challenge measured after 5 hrs; type: functional
In short: (§4)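 Male Sprague Dawley rats, 160 ± 20 g, fasted overnight, given streptozotocin 60 mg/kg ip in 100 mM citrate pH 4.5. Rats with glucose 144–270 mg/dl at 48 h count as diabetic, 5–6 per group. Dosed 100 mg/kg orally in 1.0% gum acacia. Sucrose 2.5 g/kg given 30 min later. Glucose read at 30–300 min and 24 h. Non-responders excluded.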

Rattus norvegicus [12] = assay: Antihyperglycemic activity against sucrose challenged streptozotocin-induced diabetic Sprague-Dawley albino rat assessed as reduction in blood glucose level at 100 mg/kg, po administered 30 mins before sucrose challenge; type: functional; in short: as §4
Rattus norvegicus [13] = assay: Antihyperglycemic activity against sucrose challenged streptozotocin-induced diabetic Sprague-Dawley albino rat assessed as reduction in blood glucose level at 100 mg/kg, po administered 30 mins before sucrose challenge measured after 24 hrs; type: functional; in short: as §4
[14] = target: T3, Peroxisome proliferator-activated receptor gamma (Homo sapiens) (UniProt P37231); assay: Activation of PPARgamma by receptor transactivation assay
T3 sequence (whole entry): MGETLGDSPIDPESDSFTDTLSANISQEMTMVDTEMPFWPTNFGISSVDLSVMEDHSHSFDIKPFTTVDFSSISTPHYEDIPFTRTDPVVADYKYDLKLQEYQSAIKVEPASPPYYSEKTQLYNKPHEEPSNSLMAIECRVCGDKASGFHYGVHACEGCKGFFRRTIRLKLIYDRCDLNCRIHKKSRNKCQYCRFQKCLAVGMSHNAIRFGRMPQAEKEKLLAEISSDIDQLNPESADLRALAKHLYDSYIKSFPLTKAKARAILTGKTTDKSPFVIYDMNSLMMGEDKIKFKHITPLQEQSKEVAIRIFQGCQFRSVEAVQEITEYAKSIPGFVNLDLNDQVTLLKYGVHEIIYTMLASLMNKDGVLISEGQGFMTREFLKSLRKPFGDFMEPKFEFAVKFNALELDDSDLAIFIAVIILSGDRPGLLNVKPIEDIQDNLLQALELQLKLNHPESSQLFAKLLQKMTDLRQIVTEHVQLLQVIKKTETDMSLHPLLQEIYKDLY

Mus musculus [15] = assay: Antidyslipidemic activity in C57BL/Ks db/db mouse assessed as reduction in plasma cholesterol level at 100 mg/kg, po; type: functional; in short: as §3
Rattus norvegicus [16] = assay: Antihyperglycemic activity against sucrose challenged streptozotocin-induced diabetic Sprague-Dawley albino rat assessed as reduction in blood glucose level at 50 mg/kg, po administered 30 mins before sucrose challenge; type: functional; in short: as §1
Mus musculus [17] = organism: Mus musculus; assay: Antihyperglycemic activity in C57BL/Ks db/db mouse assessed as reduction in blood glucose level measured after 3 days relative to control; type: functional
Rattus norvegicus [18] = assay: Antihyperglycemic activity against sucrose challenged streptozotocin-induced diabetic Sprague-Dawley albino rat assessed as reduction in blood glucose level at 15 mg/kg, po administered 30 mins before sucrose challenge; type: functional; in short: as §1
Mus musculus [19] = assay: Antidyslipidemic activity in C57BL/Ks db/db mouse assessed as reduction in plasma triglyceride level at 100 mg/kg, po; type: functional; in short: as §3
[20] = target: T2, Tyrosine-protein phosphatase non-receptor type 1; assay: Inhibition of protein tyrosine phosphatase-1B at 10 uM incubated for 10 mins using pNPP substrate in presence of 0.01% Triton X-100 by modified Goldstein method; in short: as §2

Sequence of Dipeptidyl peptidase 4 (Homo sapiens) (P27487 whole entry, looked up): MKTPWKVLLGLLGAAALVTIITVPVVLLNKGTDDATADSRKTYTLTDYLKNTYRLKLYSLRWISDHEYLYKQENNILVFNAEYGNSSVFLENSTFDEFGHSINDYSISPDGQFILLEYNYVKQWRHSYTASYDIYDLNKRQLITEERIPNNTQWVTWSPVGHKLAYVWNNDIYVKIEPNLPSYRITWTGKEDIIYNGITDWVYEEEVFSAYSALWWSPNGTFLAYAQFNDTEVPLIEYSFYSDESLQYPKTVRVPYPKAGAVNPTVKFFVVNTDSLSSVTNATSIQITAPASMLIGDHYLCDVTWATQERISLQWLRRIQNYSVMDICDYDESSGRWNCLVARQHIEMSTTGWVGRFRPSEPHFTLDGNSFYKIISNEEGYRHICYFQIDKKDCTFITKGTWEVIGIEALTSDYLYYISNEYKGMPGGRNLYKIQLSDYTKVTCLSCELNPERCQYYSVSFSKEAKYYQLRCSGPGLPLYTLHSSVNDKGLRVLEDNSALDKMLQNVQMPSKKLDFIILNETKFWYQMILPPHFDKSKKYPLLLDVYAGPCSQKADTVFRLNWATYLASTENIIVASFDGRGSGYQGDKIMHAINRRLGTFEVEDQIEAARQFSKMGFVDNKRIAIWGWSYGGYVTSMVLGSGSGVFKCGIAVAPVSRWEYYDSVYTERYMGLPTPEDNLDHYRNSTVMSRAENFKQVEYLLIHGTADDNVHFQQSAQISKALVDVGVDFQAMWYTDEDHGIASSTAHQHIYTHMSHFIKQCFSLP

SMILES	inhibition in vivo at 25 mg/kg (Rattus norvegicus [1])	inhibition [2]	inhibition [3]	inhibition in vivo at 7.5 mg/kg (Rattus norvegicus [4])	ED50 (Rattus norvegicus [5])	inhibition in vivo at 100 mg/kg (Mus musculus [6])	inhibition in vivo at 100 mg/kg (Mus musculus [7])	Activity (Mus musculus [8])	inhibition in vivo at 100 mg/kg (Rattus norvegicus [9])	IC50 [10]	inhibition in vivo at 100 mg/kg (Rattus norvegicus [11])	inhibition in vivo at 100 mg/kg (Rattus norvegicus [12])	inhibition in vivo at 100 mg/kg (Rattus norvegicus [13])	Activity [14]	inhibition in vivo at 100 mg/kg (Mus musculus [15])	inhibition in vivo at 50 mg/kg (Rattus norvegicus [16])	inhibition (INH) (Mus musculus [17])	inhibition in vivo at 15 mg/kg (Rattus norvegicus [18])	inhibition in vivo at 100 mg/kg (Mus musculus [19])	IC50 [20]
COc1ccc(-c2cc(-c3ccccc3)no2)c(OCCN2CCCCC2)c1	14%	76.3%	inactive	9.8%	64.5 mg/kg	17.4%	16.1%	1.3%	27.6%	8.8 µM	17.6%	20.7%	18.7%	inactive	-12.2%	16.7%	18.5%	12.6%	-7.5%	9 µM
COc1ccc(-c2cc(-c3ccccc3)no2)c(OCCN2CCCC2)c1	15.2%	99.2%	inactive	11.5%	54.8 mg/kg	21.4%	21.6%	3%	36.9%	1.5 µM	27.7%	27.7%	28.7%		-17.6%	18.5%	22.8%	13.7%	-10.5%	1.51 µM
